According to PubChem BioAssay:
Activity calls are given as the source filed them.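 How the source made its calls: active means current rise at least 3 SD above the untreated control mean in each of two repeat wells; inactive means the rest.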

The molecules below were run against Potassium voltage-gated channel subfamily KQT member 1 (Homo sapiens) (UniProt P51787) (assay: KCNQ1 activators by electrophysiology – IonWorks patch clamp, KCNQ1-CHO cells, orthogonal assay for KCNQ1 potentiator project, confirmation (AID 493184)). Details: automated patch clamp current, at 10 µM.
Summary of the method: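 Read-out: Percent current increase versus pre-compound level | Assay system: CHO cells carrying KCNQ1 | Measured by: Automated perforated-patch electrophysiology | Medium: External bath solution at pH 7.4 | Dosing: One dose, 10 µM final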

Sequence of Potassium voltage-gated channel subfamily KQT member 1 (Homo sapiens) (P51787 whole entry, looked up): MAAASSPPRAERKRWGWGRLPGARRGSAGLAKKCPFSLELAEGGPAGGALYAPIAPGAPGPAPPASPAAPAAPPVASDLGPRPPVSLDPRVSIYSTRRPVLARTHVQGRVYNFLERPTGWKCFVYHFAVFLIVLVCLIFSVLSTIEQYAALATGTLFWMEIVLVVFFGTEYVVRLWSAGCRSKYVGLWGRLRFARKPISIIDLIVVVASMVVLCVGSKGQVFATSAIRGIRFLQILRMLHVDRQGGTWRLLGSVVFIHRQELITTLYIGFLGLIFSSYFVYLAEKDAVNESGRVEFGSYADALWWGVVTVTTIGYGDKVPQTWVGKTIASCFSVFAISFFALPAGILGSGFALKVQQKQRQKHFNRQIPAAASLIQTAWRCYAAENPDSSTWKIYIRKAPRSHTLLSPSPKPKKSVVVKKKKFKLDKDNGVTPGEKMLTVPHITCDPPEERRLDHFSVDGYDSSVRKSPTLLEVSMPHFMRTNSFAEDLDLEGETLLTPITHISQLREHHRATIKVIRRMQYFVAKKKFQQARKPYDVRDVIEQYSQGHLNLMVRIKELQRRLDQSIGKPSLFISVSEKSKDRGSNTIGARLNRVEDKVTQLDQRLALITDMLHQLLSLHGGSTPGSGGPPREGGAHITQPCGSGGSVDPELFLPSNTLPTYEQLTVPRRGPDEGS

outcome, inactive:
COc1ccccc1OCCc1nnc(N)s1
O=C(Nc1cccc2cccnc12)c1ccc(Br)o1
CC(=O)c1c(N2CCCC2)[nH]c(-c2ccccc2)nc1=S
CCOc1ccc(NC(=O)CN(C)C(=O)c2c(-c3c(F)cccc3Cl)noc2C)cc1OCC
C/C(=N/NC(=O)c1cc(C2CC2)[nH]n1)c1cccs1
Cc1cccc(C)c1NC(=S)NC(=O)c1ccc(Br)o1
O=C(CC(=O)c1ccccc1O)c1cccc(F)c1
O=C(c1ccco1)N1CCN(S(=O)(=O)c2ccc(F)cc2)CC1
Cc1ccnc(NS(=O)(=O)c2ccc(NC(=O)C34CC5CC(CC(C5)C3)C4)cc2)n1
CCc1ccc2[nH]c(O)c(N=Nc3nc(-c4ccccc4)cs3)c2c1
Cc1cccc(C(=O)Oc2csc(=S)n2C(=O)c2cccc(C)c2)c1
CC1SCC(=NOCc2c(Cl)cccc2Cl)CS1 (centres undefined)
CCC1CCCCN1C(=S)NC(=O)c1cccs1 (centres undefined)
COc1ccc(/C=C2/S/C(=N/N=C3\CC4CCC3(C)C4(C)C)NC2=O)cc1 (centres undefined)
Cn1ncc2c(O/N=C(\N)c3ccc(C(F)(F)F)cc3)ncnc21
CCOC(=O)c1c(NC(=S)NCC2CCCO2)sc(C)c1C (centres undefined)
O=C(NCc1ccccc1)c1onc(CSc2ccc(F)cc2)c1C(=O)NCCCN1CCOCC1
CCCCC(Nc1ncnc2ccccc12)C(=O)O (centres undefined)
C=CCn1c(N)c(C(=O)Nc2ccc(C)cc2)sc1=S
CC(Oc1ccc(Br)cc1)C(=O)N1CCC(C(N)=O)CC1 (centres undefined)
CCSc1nnc(NS(=O)(=O)c2ccc(OC)cc2)s1
COc1ccc(C(=O)N2CCC(n3nccc3NC(=O)C3CCOC3)CC2)cc1 (centres undefined)
CN(CC(=O)Nc1ccc(F)c(F)c1F)C(=O)CC1OC(=O)c2ccccc21 (centres undefined)
C=CCn1c(=S)[nH]c2scc(-c3ccc(C)o3)c2c1=O
COCCCNc1nc2ccccc2nc1NS(=O)(=O)c1cccs1
S=C1NC2(CCCCC2)Cc2ccccc21
CS(=O)(=O)NN1C(=O)c2ccccc2NC1c1ccccc1F (centres undefined)
CC(=O)Nc1nc2c(F)cccc2s1
CC(=O)c1c(C)[nH]c(C(=O)OCc2nc3ccsc3c(=O)[nH]2)c1C
Fc1ccc(SCCc2ccncc2)cc1
CCOc1ccc(C(C#N)N2CCOCC2)cc1OC (centres undefined)
CNCc1ccccc1Sc1cccc2ccccc12
COc1ccc(S(=O)(=O)NCCCN2CCOCC2)cc1F
CC1=NN(C(N)=S)C(=O)C1N=Nc1cccc(Cl)c1C (centres undefined)
COc1ccc(NC(=O)CC2C(=O)N(c3ccc(Cl)cc3)C(=S)N2NC(=O)c2cccc(F)c2)cc1 (centres undefined)
CCCCn1c(=S)[nH]c2ccccc2c1=O
FC(F)Sc1nc2ccccc2[nH]1
Cc1nn2c(c1-c1ccccc1)NC1=C(C(=O)CCC1)C2c1ccccc1 (centres undefined)
COCCN1CCCC(CNCc2cn(C)nc2-c2ccc(Oc3ccccc3)cc2)C1 (centres undefined)
